Results reported in ChEMBL document CHEMBL5390200, “Synthesis and evaluation of DAG-lactone derivatives with HIV-1 latency reversing activity” (Eur J Med Chem, 2023).

Experiments:
[1] = tested on: Human immunodeficiency virus 1; experiment: HIV1-latency reversing activity in human ACH-2 cell line incubated for 48 hrs; assay type: functional, organism-based; conditions: Human immunodeficiency virus 1, ACH-2, 48 h
[2] = tested on: Human immunodeficiency virus 1; experiment: HIV1-latency reversing activity in human J-Lat 10.6 cells assessed as change in GFP expression incubated for 24 hrs by flow cytometric analysis; assay type: functional, organism-based; conditions: Human immunodeficiency virus 1, J-Lat 10.6, 24 h
Method in brief: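 Cells seeded at 2 × 10^5 per well and exposed to a range of compound concentrations for 24 h; 10 nM PMA served as reference. GFP-positive cells counted by flow cytometry. Means ± SD from at least two independent experiments.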

[3] = Cytotoxicity against human Jurkat cells assessed as reduction in cell viability incubated for 24 hrs by Ghost dye 780 staining based flow cytometric analysis; assay type: toxicity
[4] = molecular target: Protein kinase C delta type (Homo sapiens, UniProt Q05655); experiment: Binding affinity to PKCdelta C1B domain (231 to 281 residues) (unknown origin) by 6-methoxynaphthalene DAG lactone probe based fluorescence quenching assay
[5] = Stability of the compound assessed as porcine liver esterase-mediated hydrolysis measured after 1 to 24 hrs by HPLC analysis; assay type: ADME, Sus scrofa; conditions: pig, isolated protein; time 1-24 hrs
Method in brief: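 Compounds taken from 100 mM DMSO stock to 1 mM final in 50 mM HEPES pH 7.2 with 0.01 U PLE, then held at 37 °C. Aliquots sampled at 1, 3, 6 and 24 h and quenched into equal volume MeCN/0.1% TFA. C18 reversed-phase HPLC with 0–95% MeCN gradient over 40 min, UV detection at 245 nm. Residual peak area normalized to 0 h.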

[6] = tested on: Human immunodeficiency virus 1; experiment: HIV1-latency reversing activity in human U1 cells incubated for 2 days; assay type: functional, organism-based; conditions: Human immunodeficiency virus 1, U1, 48 h

Protein kinase C delta type, sequence (Q05655 whole entry, the tested form may be a part): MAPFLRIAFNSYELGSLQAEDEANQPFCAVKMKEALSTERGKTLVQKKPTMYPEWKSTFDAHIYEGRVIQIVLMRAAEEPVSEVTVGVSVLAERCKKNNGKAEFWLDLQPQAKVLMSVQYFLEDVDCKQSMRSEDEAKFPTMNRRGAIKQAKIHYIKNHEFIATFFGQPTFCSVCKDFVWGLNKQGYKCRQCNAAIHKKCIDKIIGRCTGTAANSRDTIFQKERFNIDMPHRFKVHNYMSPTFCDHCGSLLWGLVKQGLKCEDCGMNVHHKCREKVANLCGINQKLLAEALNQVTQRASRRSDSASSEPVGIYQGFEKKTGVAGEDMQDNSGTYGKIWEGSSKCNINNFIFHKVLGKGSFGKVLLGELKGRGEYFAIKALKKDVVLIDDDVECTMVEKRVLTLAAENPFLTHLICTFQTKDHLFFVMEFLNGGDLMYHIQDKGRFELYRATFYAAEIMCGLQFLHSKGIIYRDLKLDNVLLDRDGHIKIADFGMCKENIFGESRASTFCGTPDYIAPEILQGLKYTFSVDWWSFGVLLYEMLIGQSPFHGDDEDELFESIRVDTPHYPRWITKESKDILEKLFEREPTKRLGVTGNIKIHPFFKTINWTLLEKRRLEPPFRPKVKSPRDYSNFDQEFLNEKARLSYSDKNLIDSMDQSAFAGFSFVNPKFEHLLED

EC50 [2] [nM] | Compound | CC50 at 24 h [3] [nM] | other results
 | CCCCCCCCCCc1ccc2c(c1)N(C)[C@@H](C(C)C)C(=O)N[C@H](CO)C2 |  | EC50 [1]: 25 nM
> 10000 | CC(C)=C1CC(CO)(COC(=O)C2CCC(C)CC2)OC1=O (centres undefined) |  | 
220 | CCCCCCC(CCCCCC)C(=O)OCC1(CO)CC(=C(C)C)C(=O)O1 (centres undefined) | > 10000 | IC50 ([4]; read-out: IC50): 690 nM; Stability [5]: Stable
> 10000 | CC(C)=C1CC(CO)(COC(=O)C(C)(C)C)OC1=O (centres undefined) | > 10000 | IC50 ([4]; read-out: IC50): > 10000 nM; Stability [5]: Stable
380 | CCCCCCCC(CCCCCCC)C(=O)OCC1(CO)CC(=C(C)C)C(=O)O1 (centres undefined) | > 10000 | 
> 10000 | CC(C)=C1CC(CO)(COC(=O)C(C)C)OC1=O (centres undefined) |  | 
430 | CCCCCC(CCCCC)C(=O)OCC1(CO)CC(=C(C)C)C(=O)O1 (centres undefined) | > 10000 | 
 | C=C(C)[C@]12C[C@@H](COC(=O)c3ccccc3)[C@@]34O[C@@]5(O[C@@H]1[C@@H]3[C@@H]1O[C@]1(CO)[C@@H](O)[C@@]1(O)[C@H]4[C@H]([C@H](C)[C@@H]1OC(=O)c1ccccc1)[C@H](C)CCCCCC[C@H]5O)O2 |  | EC50 [6]: 0.018 nM
> 10000 | CC(C)=C1CC(CO)(COC(=O)c2ccc3ccccc3c2)OC1=O (centres undefined) |  | 
> 10000 | CC(C)=C1CC(CO)(COC(=O)C2CCCCC2)OC1=O (centres undefined) |  | 
2000 | CCCC(CCC)C(=O)OCC1(CO)CC(=C(C)C)C(=O)O1 (centres undefined) | > 10000 | Stability [5]: Stable
> 10000 | CCCCC(=O)OCC1(CO)CC(=C(C)C)C(=O)O1 (centres undefined) |  | 
> 10000 | CCC(CC)C(=O)OCC1(CO)CC(=C(C)C)C(=O)O1 (centres undefined) |  | 
820 | CCCCC(CCCC)C(=O)OCC1(CO)CC(=C(C)C)C(=O)O1 (centres undefined) | > 10000 | 
> 10000 | CC(=O)OCC1(CO)CC(=C(C)C)C(=O)O1 (centres undefined) | > 10000 | IC50 [4]: Not Active
> 10000 | CC(C)=C1CC(CO)(COC(=O)c2ccccc2)OC1=O (centres undefined) |  | 
340 | CCCCCCCCC(CCCCCCCC)C(=O)OCC1(CO)CC(=C(C)C)C(=O)O1 (centres undefined) | > 10000 | 
310 | CCCCCCCCCC(CCCCCCCCC)C(=O)OCC1(CO)CC(=C(C)C)C(=O)O1 (centres undefined) | > 10000 | IC50 ([4]; read-out: IC50): 560 nM
 | CC(=O)O[C@@]12C[C@@H](C)[C@@]3(O)[C@@H](C=C(CO)C[C@]4(O)C(=O)C(C)=C[C@@H]34)[C@@H]1C2(C)C [PROSTRATIN] | > 10000 | 

Compound | EC50 [2] [nM] | CC50 at 24 h [3] [nM] | other results
CCCCCCCCCC(=O)OCC1(CO)CC(=C(C)C)C(=O)O1 (centres undefined) | > 10000 | > 10000 | IC50 ([4]; read-out: IC50): 2200 nM; Stability [5]: Unstable
